Measurements reported in ChEMBL document CHEMBL1138564, “Microwave-induced synthesis and anti-microbial activities of 7,10,11,12-tetrahydrobenzo[c]acridin-8(9H)-one derivatives” (2009).

What was measured:
Type in all cases: functional
[1] = test system: Aspergillus niger; assay: Antimicrobial activity against Aspergillus niger NCIM 902 at 10 ug/disk after 72 hrs by disk diffusion method; settings: NCIM 902, 72 h, read-out: DIZ
How it was run: (§1)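 Disc diffusion on Sabouraud's dextrose agar. 100 µl of fungal suspension at 10⁶ CFU/ml is spread on the plate. Discs carry test compounds at two loadings in DMSO; DMSO alone is the negative control. Clotrimazole disc is the positive reference. Plates are incubated at 27 °C for 72 h, and the zone of inhibition diameter is measured.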

[2] = test system: Aspergillus flavus; assay: Antimicrobial activity against Aspergillus flavus NCIM 902 at 10 ug/disk after 72 hrs by disk diffusion method; settings: NCIM 535, 72 h, in the assay text read “NCIM 535” for “NCIM 902”, read-out: DIZ; how it was run: as §1
[3] = test system: Lipomyces lipofer; assay: Antimicrobial activity against Lipomyces lipofer NCIM 3252 at 10 ug/disk after 72 hrs by disk diffusion method; settings: NCIM 3252, 72 h, read-out: DIZ; how it was run: as §1
[4] = test system: Rhodotorula mucilaginosa; assay: Antimicrobial activity against Rhodotorula rubra NCIM 3174 at 10 ug/disk after 72 hrs by disk diffusion method; settings: NCIM 3174, 72 h, read-out: DIZ
How it was run: (§2)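 Clotrimazole reference disc at 10 µg/disc. Fungal inoculum of 100 µl at 10⁶ CFU/ml was spread on Sabouraud's dextrose agar and incubated at 27 °C for 72 h. The read-out was inhibition zone diameter.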

[5] = test system: Trichoderma viride; assay: Antimicrobial activity against Trichoderma viride NCIM 1195 at 10 ug/disk after 72 hrs by disk diffusion method; settings: NCIM 1195, 72 h, read-out: DIZ; how it was run: as §2
[6] = test system: Aspergillus parasiticus; assay: Antimicrobial activity against Aspergillus parasiticus NCIM 904 at 10 ug/disk after 72 hrs by disk diffusion method; settings: NCIM 904, 72 h, read-out: DIZ; how it was run: as §1
[7] = test system: Aspergillus fumigatus; assay: Antimicrobial activity against Aspergillus fumigatus NCIM 902 at 10 ug/disk after 72 hrs by disk diffusion method; settings: NCIM 902, 72 h, read-out: DIZ; how it was run: as §1
[8] = test system: Penicillium chrysogenum; assay: Antimicrobial activity against Penicillium chrysogenum NCIM 707 at 10 ug/disk after 72 hrs by disk diffusion method; settings: NCIM 707, 72 h, read-out: DIZ; how it was run: as §1

Compound: Clc1ccccc1C(c1ccccc1)(c1ccccc1)n1ccnc1 [CLOTRIMAZOLE]
- zone of inhibition at 10 µg/disc [1]: 16 mm
- zone of inhibition at 10 µg/disc [2]: 16 mm
- zone of inhibition at 10 µg/disc [3]: 18 mm
- zone of inhibition at 10 µg/disc [4]: 17 mm
- zone of inhibition at 10 µg/disc [5]: 19 mm
- zone of inhibition at 10 µg/disc [6]: 18 mm
- zone of inhibition at 10 µg/disc [7]: 18 mm
- zone of inhibition at 10 µg/disc [8]: 21 mm
